According to ChEMBL document CHEMBL1287671, “Design, synthesis and SAR of a novel series of benzimidazoles as potent NPY Y5 antagonists” (Bioorg Med Chem Lett, 2010):

What was measured:
Liver microsomes = assay: Intrinsic clearance in human liver microsomes; format: ADME, Microsome
Summary of the method: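 Intrinsic clearance measured in human liver microsomes; expressed as ml/min/g liver.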

[1] = Ratio of drug level in brain to blood in rat at 0.5 mg/kg, iv after 1 hr; format: ADME, organism-based; set-up: dose 0.5 mg/kg, route intravenous
Summary of the method: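 Male rats given 0.5 mg/kg iv; brain and blood levels sampled 1 h after dosing and expressed as brain/blood partition.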

CL (Liver microsomes) [mL/min/g]	Kp at 1 h [1]	SMILES
0.6	< 0.1	O=C(Nc1nc(-c2ccccn2)cs1)N1CCC2(CC1)CN(c1ccccc1)C(=O)O2
2.5		O=C1OC2(CCN(c3nc4cc(Br)ccc4[nH]3)CC2)CN1c1ccccc1
7		O=C1OC2(CCN(c3nc4cc(F)ccc4[nH]3)CC2)CN1c1ccccc1
7		O=C1OC2(CCN(c3nc4cc(-c5ccc(F)cc5)ccc4[nH]3)CC2)CN1c1ccccc1
0.5	0.3	O=C1OC2(CCN(c3nc4cc(OC(F)(F)F)ccc4[nH]3)CC2)CN1c1ccccc1
0.5	0.6	O=C1O[C@]2(CC[C@H](c3nc4ccc(OC(F)(F)F)cc4[nH]3)CC2)CN1c1ccccc1
0.5	0.8	O=C1O[C@]2(CC[C@H](c3nc4cc(OC(F)(F)F)ccc4[nH]3)CC2)CN1c1ccccc1F
0.5		O=C1O[C@]2(CC[C@H](c3nc4cc(OC(F)(F)F)ccc4[nH]3)CC2)CN1c1ccc(F)cc1
0.5		Cc1ccccc1N1C[C@]2(CC[C@@H](c3nc4ccc(OC(F)(F)F)cc4[nH]3)CC2)OC1=O
0.5		O=C1O[C@]2(CC[C@H](c3nc4ccc(OC(F)(F)F)cc4[nH]3)CC2)CN1c1ccccc1Cl
0.5	0.5	O=C1O[C@]2(CC[C@H](c3nc4cc(OC(F)(F)F)ccc4[nH]3)CC2)CN1c1ccccn1
0.6		Cc1cccc(N2C[C@]3(CC[C@@H](c4nc5ccc(OC(F)(F)F)cc5[nH]4)CC3)OC2=O)n1
0.6		Cc1ncccc1N1C[C@]2(CC[C@@H](c3nc4ccc(OC(F)(F)F)cc4[nH]3)CC2)OC1=O
0.5		O=C1O[C@]2(CC[C@H](c3nc4ccc(OC(F)(F)F)cc4[nH]3)CC2)CN1c1cccc(F)n1
0.5		O=C1O[C@]2(CC[C@H](c3nc4cc(OC(F)(F)F)ccc4[nH]3)CC2)CN1c1cccnc1
0.5	0.3	O=C1O[C@]2(CC[C@H](c3nc4cc(C(F)(F)F)ccc4[nH]3)CC2)CN1c1ccccc1
0.5		O=C1O[C@]2(CC[C@H](c3nc4cc(C(F)(F)F)ccc4[nH]3)CC2)CN1c1ccccn1
0.5	< 0.03	N#Cc1ccc2nc([C@H]3CC[C@]4(CC3)CN(c3ccccc3)C(=O)O4)[nH]c2c1
0.5		N#Cc1ccc2[nH]c([C@H]3CC[C@]4(CC3)CN(c3ccc(F)cc3)C(=O)O4)nc2c1
15		N#Cc1ccc2nc([C@H]3CC[C@]4(CC3)CN(c3ccccn3)C(=O)O4)[nH]c2c1
0.5	0.2	O=C1OC2(CCN(c3nc4cc(C(F)(F)F)ccc4[nH]3)CC2)CN1c1ccccc1
9.8		O=C1OC2(CCN(c3nc4ccccc4[nH]3)CC2)CN1c1ccccc1
